Measured values taken from ChEMBL document CHEMBL4041495, “Identification of fused bicyclic derivatives of pyrrolidine and imidazolidinone as dengue virus-2 NS2B-NS3 protease inhibitors” (Eur J Med Chem, 2017).
Peptide text beside a SMILES is read from it. * marks the point of attachment. pNA = O=[N+]([O-])c1ccc(N*)cc1

Key:
dengue virus type 2 [1] = assay: Inhibition of DENV2 NS2B-NS3 protease assessed as residual activity at 15 uM using Benzoyl-Nle-Lys-Arg-Arg-AMC as substrate preincubated for 3 mins followed by substrate addition by fluorescence spectrophotometer
[2] = Inhibition of DENV2 NS2B-NS3 protease using Benzoyl-Nle-Lys-Arg-Arg-AMC as substrate preincubated for 3 mins followed by substrate addition by fluorescence spectrophotometer; set-up: species or system Dengue virus
Method in brief: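 Plasmid-expressed DENV-2 NS2B-NS3 protease was assayed at 37 °C, pH 9.0 (50 mM Tris-HCl, 10 mM NaCl, 20% glycerol, 1 mM CHAPS, 0.04% NaN3). Inhibitor at graded concentrations was preincubated 3 min before 33 µM substrate was added, and fluorescence was read at 356/438 nm. IC50 was derived from remaining activity (vehicle = 100%) versus concentration, as the mean of triplicates.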

[3] = Cytotoxicity against human HuH7 cells after 48 hrs by cell-titer glo luminescent viability assay; assay type: cell-based, Huh-7
dengue virus type 2 [4] = assay: Antiviral activity against DENV2 infected Vero E6 cells assessed as reduction in viral titer after 48 hrs by plaque assay; assay type: functional, Vero C1008; details: Huh-7, 48 h, in the assay text read “Huh-7” for “Vero E6”
Method in brief: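 Huh-7 cells (10^4/well) were infected with wild-type DENV-2 at MOI 1. Non-toxic compound concentrations were added 1 h later, and cells were incubated 48 h at 37 °C, in triplicate. Virus yield in the supernatant was titred on Vero E6 cells with 10^-1 to 10^-6 dilutions, 7-day plaque development, formaldehyde fixation and crystal violet staining. Titer reduction was judged against an untreated control.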

Dengue virus [5] = assay: Inhibition of DENV2 NS2B-NS3 protease assessed as residual activity at 16 uM using Benzoyl-Nle-Lys-Arg-Arg-AMC as substrate preincubated for 3 mins followed by substrate addition by fluorescence spectrophotometer
dengue virus type 2 [6] = assay: Inhibition of DENV2 NS2B-NS3 protease assessed as residual activity up to 200 uM using Benzoyl-Nle-Lys-Arg-Arg-AMC as substrate preincubated for 3 mins followed by substrate addition by fluorescence spectrophotometer
Dengue virus [7] = assay: Inhibition of DENV2 NS2B-NS3 protease assessed as residual activity at 200 uM using Benzoyl-Nle-Lys-Arg-Arg-AMC as substrate preincubated for 3 mins followed by substrate addition by fluorescence spectrophotometer
Dengue virus [8] = assay: Inhibition of DENV2 NS2B-NS3 protease assessed as residual activity at 20 uM using Benzoyl-Nle-Lys-Arg-Arg-AMC as substrate preincubated for 3 mins followed by substrate addition by fluorescence spectrophotometer

SMILES: O=C1[C@@H]2CCCN2[C@@H](c2ccc([N+](=O)[O-])cc2)N1c1ccc([N+](=O)[O-])cc1
- Activity (dengue virus type 2 [1]): 32%
- IC50 [2]: 1.2 µM
- CC50 at 48 h [3]: > 100 µM
- EC50 (dengue virus type 2 [4]): 39.4 µM

SMILES: CC(C)[C@H]1N(c2ccc([N+](=O)[O-])cc2)C(=O)[C@@H]2CCCN21
- Activity (Dengue virus [5]): 66%

SMILES: C[C@H]1N(c2ccc([N+](=O)[O-])cc2)C(=O)[C@@H]2CCCN21
- Activity (Dengue virus [5]): 58%

SMILES: O=C1[C@@H]2CCCN2[C@@H](c2cccc([N+](=O)[O-])c2)N1c1ccc([N+](=O)[O-])cc1
- Activity (dengue virus type 2 [6]): > 50%

SMILES: O=C1[C@@H]2CCCN2[C@@H](Cc2ccc([N+](=O)[O-])cc2)N1c1ccc([N+](=O)[O-])cc1
- Activity (dengue virus type 2 [6]): > 50%

SMILES: O=C1[C@@H]2CCCN2CN1c1ccc([N+](=O)[O-])cc1
- Activity (Dengue virus [5]): 61%

SMILES: O=C1[C@@H]2CCCN2[C@@H](c2ccccc2)N1c1ccc([N+](=O)[O-])cc1
- Activity (Dengue virus [7]): 33%

SMILES: CC(C)c1ccc([C@H]2N(c3ccc([N+](=O)[O-])cc3)C(=O)[C@@H]3CCCN32)cc1
- Activity (dengue virus type 2 [6]): > 50%

SMILES: CC[C@H]1N(c2ccc([N+](=O)[O-])cc2)C(=O)[C@@H]2CCCN21
- Activity (Dengue virus [5]): 40%

SMILES: O=C1[C@@H]2CCCN2[C@@H](c2ccc(Cl)cc2)N1c1ccc([N+](=O)[O-])cc1
- Activity (dengue virus type 2 [6]): > 50%

SMILES: O=C1[C@@H]2CCCN2[C@@H](c2ccc(C(F)(F)F)cc2)N1c1ccc([N+](=O)[O-])cc1
- Activity (dengue virus type 2 [6]): > 50%

SMILES: O=C1[C@@H]2CCCN2[C@H](c2ccc(C(F)(F)F)cc2)N1c1ccc([N+](=O)[O-])cc1
- Activity (dengue virus type 2 [6]): > 50%

SMILES: CSCC[C@H](N)C(=O)N1CCC[C@H]1C(=O)Nc1ccc([N+](=O)[O-])cc1 (H-Met-Pro-pNA)
- IC50 [2]: 1.2 µM
- CC50 at 48 h [3]: > 100 µM
- EC50 (dengue virus type 2 [4]): 38.7 µM

SMILES: O=C1[C@@H]2CCCN2[C@H](c2ccc([N+](=O)[O-])cc2)N1c1ccc([N+](=O)[O-])cc1
- Activity (dengue virus type 2 [6]): > 50%

SMILES: O=C1[C@@H]2CCCN2[C@@H](Cc2ccccc2)N1c1ccc([N+](=O)[O-])cc1
- Activity (Dengue virus [8]): 58%

SMILES: O=C1[C@@H]2CCCN2[C@H](c2ccc(Cl)cc2)N1c1ccc([N+](=O)[O-])cc1
- Activity (dengue virus type 2 [6]): > 50%

SMILES: COc1ccc([C@H]2N(c3ccc([N+](=O)[O-])cc3)C(=O)[C@@H]3CCCN32)cc1
- Activity (dengue virus type 2 [6]): > 50%
